Laboratory results as given in ChEMBL document CHEMBL4118192, “BET bromodomain ligands: Probing the WPF shelf to improve BRD4 bromodomain affinity and metabolic stability” (Bioorg Med Chem, 2018).

Key:
[1] = test system: SK-MEL-5; test: Growth inhibition of human SK-MEL-5 cells after 48 hrs by sulforhodamine B assay; assay type: functional; conditions: SK-MEL-5, 48 h
How it was run: (§1)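 NCI-60 panel follow-up: five concentrations from 10 nM to 100 μM, 48 h exposure. Growth read by sulforhodamine B protein staining. GI50 derived from the concentration-response, with the concentration for total growth inhibition (TGI) also recorded when below 100 μM.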

[2] = target: Bromodomain and WD repeat-containing protein 1 (Homo sapiens) (UniProt Q9NSI6); test: Inhibition of human partial length WDR9 bromodomain 2 (A1310 to E1430 residues) expressed in bacterial expression system assessed as residual activity at 1 uM by BROMOscan assay relative to control
[3] = target: T1, Bromodomain-containing protein 4 (Homo sapiens, UniProt O60885); test: Inhibition of human partial length BRD4 bromodomain 2 (K333 to E460 residues) expressed in bacterial expression system assessed as residual activity at 1 uM by BROMOscan assay relative to control
[4] = test system: NCI-H322M; test: Growth inhibition of human NCI-H322M cells after 48 hrs by sulforhodamine B assay; assay type: functional; how it was run: as §1
[5] = test system: ACHN; test: Growth inhibition of human ACHN cells at 10 uM after 48 hrs by sulforhodamine B assay relative to control; assay type: functional; conditions: read-out: GI
How it was run: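 NCI-60 single-dose screen at 10 μM for 48 h. Percent growth inhibition was measured by sulforhodamine B staining of cellular protein.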

[6] = target: Bromodomain-containing protein 3 (Homo sapiens) (UniProt Q15059); test: Inhibition of human partial length BRD3 bromodomain 1 (P24 to E144 residues) expressed in bacterial expression system assessed as residual activity at 1 uM by BROMOscan assay relative to control
Chain of Bromodomain-containing protein 3 (Homo sapiens) (Q15059 2-726 limits assumed): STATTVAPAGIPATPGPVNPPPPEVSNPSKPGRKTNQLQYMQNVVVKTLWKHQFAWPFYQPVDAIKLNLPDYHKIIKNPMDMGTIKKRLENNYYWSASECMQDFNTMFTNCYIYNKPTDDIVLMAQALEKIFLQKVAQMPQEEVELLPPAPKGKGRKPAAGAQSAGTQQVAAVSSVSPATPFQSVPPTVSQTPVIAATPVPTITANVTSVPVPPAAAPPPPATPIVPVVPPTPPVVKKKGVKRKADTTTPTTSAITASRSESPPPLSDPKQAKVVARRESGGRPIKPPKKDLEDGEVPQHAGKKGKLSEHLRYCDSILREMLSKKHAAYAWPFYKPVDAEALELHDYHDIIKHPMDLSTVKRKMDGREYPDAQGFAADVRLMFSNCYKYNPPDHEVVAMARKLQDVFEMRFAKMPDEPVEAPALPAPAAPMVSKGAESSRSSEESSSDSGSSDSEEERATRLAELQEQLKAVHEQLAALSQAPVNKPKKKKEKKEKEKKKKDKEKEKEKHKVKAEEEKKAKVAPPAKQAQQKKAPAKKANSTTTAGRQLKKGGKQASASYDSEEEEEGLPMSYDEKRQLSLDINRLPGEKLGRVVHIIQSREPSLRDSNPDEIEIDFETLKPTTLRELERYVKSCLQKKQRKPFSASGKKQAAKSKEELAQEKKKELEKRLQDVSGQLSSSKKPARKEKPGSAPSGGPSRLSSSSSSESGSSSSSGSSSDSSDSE

[7] = target: Peregrin (Homo sapiens) (UniProt P55201); test: Inhibition of human partial length BRPF1 (E627 to G740 residues) expressed in bacterial expression system assessed as residual activity at 1 uM by BROMOscan assay relative to control
Chain of Peregrin (Homo sapiens) (P55201 whole entry, the tested form may be a part): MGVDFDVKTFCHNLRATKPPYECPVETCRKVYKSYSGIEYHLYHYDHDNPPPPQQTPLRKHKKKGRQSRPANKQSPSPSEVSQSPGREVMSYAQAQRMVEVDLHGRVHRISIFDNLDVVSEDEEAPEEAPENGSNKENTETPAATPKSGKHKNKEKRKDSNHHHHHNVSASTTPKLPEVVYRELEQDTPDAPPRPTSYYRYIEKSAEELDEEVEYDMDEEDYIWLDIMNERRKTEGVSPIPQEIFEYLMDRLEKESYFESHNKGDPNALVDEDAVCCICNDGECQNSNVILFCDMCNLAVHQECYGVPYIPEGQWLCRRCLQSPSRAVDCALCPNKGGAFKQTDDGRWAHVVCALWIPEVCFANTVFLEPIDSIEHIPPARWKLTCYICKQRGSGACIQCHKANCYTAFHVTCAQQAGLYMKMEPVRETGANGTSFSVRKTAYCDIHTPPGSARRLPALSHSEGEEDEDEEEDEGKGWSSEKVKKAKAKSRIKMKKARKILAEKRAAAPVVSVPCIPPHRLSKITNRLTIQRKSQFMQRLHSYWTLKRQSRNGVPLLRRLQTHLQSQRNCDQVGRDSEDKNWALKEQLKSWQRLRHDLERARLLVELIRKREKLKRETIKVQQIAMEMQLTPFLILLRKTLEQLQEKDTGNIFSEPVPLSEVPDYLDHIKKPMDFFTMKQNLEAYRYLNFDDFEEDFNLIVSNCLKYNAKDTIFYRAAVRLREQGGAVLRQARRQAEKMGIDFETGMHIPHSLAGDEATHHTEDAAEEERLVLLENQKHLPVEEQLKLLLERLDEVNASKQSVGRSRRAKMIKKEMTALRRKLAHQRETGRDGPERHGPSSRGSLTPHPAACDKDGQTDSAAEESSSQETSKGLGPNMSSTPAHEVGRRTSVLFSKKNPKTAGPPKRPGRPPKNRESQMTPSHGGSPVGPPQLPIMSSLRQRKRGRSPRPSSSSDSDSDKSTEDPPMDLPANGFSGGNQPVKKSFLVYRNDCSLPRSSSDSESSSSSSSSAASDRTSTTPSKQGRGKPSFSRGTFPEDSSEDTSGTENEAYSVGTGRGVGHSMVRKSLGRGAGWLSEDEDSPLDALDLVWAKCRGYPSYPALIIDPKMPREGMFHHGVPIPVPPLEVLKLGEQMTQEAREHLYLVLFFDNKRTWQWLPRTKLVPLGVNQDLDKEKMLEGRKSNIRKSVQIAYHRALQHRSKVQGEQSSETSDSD

[8] = test system: ACHN; test: Growth inhibition of human ACHN cells after 48 hrs by sulforhodamine B assay; assay type: functional
How it was run: (§2)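 NCI-60 panel screen. Cells were exposed for 48 h at five concentrations between 10 nM and 100 μM. Cellular protein was read by sulforhodamine B staining, and GI50 and total growth inhibition (TGI) concentrations were derived.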

[9] = test system: NCI-H522; test: Growth inhibition of human NCI-H522 cells at 10 uM after 48 hrs by sulforhodamine B assay relative to control; assay type: functional; conditions: NCI-H522, 48 h, read-out: GI
How it was run: (§3)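 NCI-60 human cancer cell line screen, single-dose pass: cells exposed to 10 μM for 48 h. Cellular protein content read out by sulforhodamine B staining, and growth inhibition expressed relative to untreated control.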

[10] = Intrinsic clearance in human liver microsomes at 3 uM; assay type: ADME, microsome; conditions: read-out: CLH
[11] = test system: NCI-H322M; test: Growth inhibition of human NCI-H322M cells at 10 uM after 48 hrs by sulforhodamine B assay relative to control; assay type: functional; conditions: read-out: GI; how it was run: as §3
[12] = target: ATPase family AAA domain-containing protein 2B (Homo sapiens) (UniProt Q9ULI0); test: Inhibition of human partial length ATAD2B (Q955 to R1082 residues) expressed in bacterial expression system assessed as residual activity at 1 uM by BROMOscan assay relative to control
Chain of ATPase family AAA domain-containing protein 2B (Homo sapiens) (Q9ULI0 whole entry, the tested form may be a part): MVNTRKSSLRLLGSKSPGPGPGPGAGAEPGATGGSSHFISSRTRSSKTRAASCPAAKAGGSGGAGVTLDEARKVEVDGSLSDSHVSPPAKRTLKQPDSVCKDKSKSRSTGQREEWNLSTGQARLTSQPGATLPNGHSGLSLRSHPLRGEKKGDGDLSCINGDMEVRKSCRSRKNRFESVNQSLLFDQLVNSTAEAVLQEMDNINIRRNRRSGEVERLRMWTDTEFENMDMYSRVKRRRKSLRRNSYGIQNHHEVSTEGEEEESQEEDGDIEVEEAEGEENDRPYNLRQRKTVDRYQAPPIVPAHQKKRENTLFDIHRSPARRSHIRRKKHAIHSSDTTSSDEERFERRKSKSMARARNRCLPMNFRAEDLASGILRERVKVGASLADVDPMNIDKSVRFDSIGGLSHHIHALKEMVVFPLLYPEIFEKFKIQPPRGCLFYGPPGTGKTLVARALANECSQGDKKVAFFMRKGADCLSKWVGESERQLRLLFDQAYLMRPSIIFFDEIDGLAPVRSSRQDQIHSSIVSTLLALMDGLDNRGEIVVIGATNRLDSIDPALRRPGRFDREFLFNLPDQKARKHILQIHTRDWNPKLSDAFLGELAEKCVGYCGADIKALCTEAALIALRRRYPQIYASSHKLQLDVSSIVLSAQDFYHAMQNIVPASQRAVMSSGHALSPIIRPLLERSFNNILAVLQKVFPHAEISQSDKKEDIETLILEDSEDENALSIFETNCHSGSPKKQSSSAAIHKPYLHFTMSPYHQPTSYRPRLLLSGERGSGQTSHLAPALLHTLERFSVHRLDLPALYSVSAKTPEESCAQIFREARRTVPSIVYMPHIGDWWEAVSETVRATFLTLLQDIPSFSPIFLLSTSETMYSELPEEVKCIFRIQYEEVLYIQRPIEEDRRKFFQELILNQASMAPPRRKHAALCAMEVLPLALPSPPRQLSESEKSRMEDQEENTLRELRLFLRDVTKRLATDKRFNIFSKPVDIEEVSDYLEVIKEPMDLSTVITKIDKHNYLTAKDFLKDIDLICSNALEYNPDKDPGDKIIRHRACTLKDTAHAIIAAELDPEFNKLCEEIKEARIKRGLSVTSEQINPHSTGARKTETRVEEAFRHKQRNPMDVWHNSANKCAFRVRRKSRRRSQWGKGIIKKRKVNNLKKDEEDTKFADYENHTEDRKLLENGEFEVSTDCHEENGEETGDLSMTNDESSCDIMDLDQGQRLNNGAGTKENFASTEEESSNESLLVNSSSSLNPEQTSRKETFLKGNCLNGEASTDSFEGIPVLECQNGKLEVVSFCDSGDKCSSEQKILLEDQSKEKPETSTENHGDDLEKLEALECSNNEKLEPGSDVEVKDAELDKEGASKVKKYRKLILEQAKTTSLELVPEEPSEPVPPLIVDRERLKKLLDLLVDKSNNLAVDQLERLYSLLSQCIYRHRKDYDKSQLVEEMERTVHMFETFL

[13] = test system: SK-OV-3; test: Growth inhibition of human SKOV3 cells after 48 hrs by sulforhodamine B assay; assay type: functional; conditions: SK-OV-3, 48 h; how it was run: as §1
[14] = target: CREB-binding protein (Homo sapiens) (UniProt Q92793); test: Inhibition of human partial length CREBBP (R1081 to G1197 residues) expressed in bacterial expression system assessed as residual activity at 1 uM by BROMOscan assay relative to control
[15] = test system: HCC 2998; test: Growth inhibition of human HCC2998 cells after 48 hrs by sulforhodamine B assay; assay type: functional; conditions: HCC 2998, 48 h; how it was run: as §2
[16] = target: Bromodomain testis-specific protein (Homo sapiens) (UniProt Q58F21); test: Inhibition of human partial length BRDT bromodomain 1 (N21 to E137 residues) expressed in bacterial expression system assessed as residual activity at 1 uM by BROMOscan assay relative to control
[17] = test system: NCI-H460; test: Growth inhibition of human NCI-H460 cells after 48 hrs by sulforhodamine B assay; assay type: functional; conditions: NCI-H460, 48 h; how it was run: as §1
[18] = target: SWI/SNF-related matrix-associated actin-dependent regulator of chromatin subfamily A member 4 (Homo sapiens) (UniProt P51532); test: Inhibition of human partial length SMARCA4 (A1448 to S1575 residues) expressed in bacterial expression system assessed as residual activity at 1 uM by BROMOscan assay relative to control
[19] = target: T1, Bromodomain-containing protein 4; test: Inhibition of human partial length BRD4 bromodomain 1 (N44 to E168 residues) expressed in bacterial expression system assessed as residual activity at 1 uM by BROMOscan assay relative to control
[20] = test system: MOLT-4; test: Growth inhibition of human MOLT4 cells at 10 uM after 48 hrs by sulforhodamine B assay relative to control; assay type: functional; conditions: MOLT-4, 48 h, read-out: GI; how it was run: as §3
[21] = target: Bromodomain-containing protein 9 (Homo sapiens) (UniProt Q9H8M2); test: Inhibition of human partial length BRD9 (R130 to V259 residues) expressed in bacterial expression system assessed as residual activity at 1 uM by BROMOscan assay relative to control
Chain of Bromodomain-containing protein 9 (Homo sapiens) (Q9H8M2 whole entry, the tested form may be a part): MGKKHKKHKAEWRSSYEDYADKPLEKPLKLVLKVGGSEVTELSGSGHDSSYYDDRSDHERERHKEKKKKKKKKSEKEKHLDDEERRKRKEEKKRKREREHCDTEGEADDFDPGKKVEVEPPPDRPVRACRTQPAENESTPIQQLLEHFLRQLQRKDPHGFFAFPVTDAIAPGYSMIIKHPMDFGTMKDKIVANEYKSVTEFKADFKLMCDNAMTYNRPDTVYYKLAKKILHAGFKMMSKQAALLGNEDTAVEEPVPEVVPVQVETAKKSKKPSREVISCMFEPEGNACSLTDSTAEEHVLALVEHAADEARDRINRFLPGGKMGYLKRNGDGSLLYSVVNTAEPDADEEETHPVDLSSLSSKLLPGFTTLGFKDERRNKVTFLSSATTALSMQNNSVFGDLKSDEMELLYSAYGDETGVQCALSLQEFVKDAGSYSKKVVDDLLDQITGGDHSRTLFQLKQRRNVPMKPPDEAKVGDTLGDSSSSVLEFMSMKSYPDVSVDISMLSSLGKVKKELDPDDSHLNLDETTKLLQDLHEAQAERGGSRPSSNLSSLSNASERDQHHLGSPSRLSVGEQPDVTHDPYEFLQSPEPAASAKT

[22] = test system: COLO 205; test: Growth inhibition of human COLO205 cells after 48 hrs by sulforhodamine B assay; assay type: functional; conditions: COLO 205, 48 h; how it was run: as §2
[23] = test system: MDA-MB-468; test: Growth inhibition of human MDA-MB-468 cells after 48 hrs by sulforhodamine B assay; assay type: functional; conditions: MDA-MB-468, 48 h; how it was run: as §1
[24] = target: Bromodomain-containing protein 2 (Homo sapiens) (UniProt P25440); test: Inhibition of human partial length BRD2 bromodomain 1 (K71 to N194 residues) expressed in bacterial expression system assessed as residual activity at 1 uM by BROMOscan assay relative to control
Chain of Bromodomain-containing protein 2 (Homo sapiens) (P25440 whole entry, looked up, the tested form may be a part): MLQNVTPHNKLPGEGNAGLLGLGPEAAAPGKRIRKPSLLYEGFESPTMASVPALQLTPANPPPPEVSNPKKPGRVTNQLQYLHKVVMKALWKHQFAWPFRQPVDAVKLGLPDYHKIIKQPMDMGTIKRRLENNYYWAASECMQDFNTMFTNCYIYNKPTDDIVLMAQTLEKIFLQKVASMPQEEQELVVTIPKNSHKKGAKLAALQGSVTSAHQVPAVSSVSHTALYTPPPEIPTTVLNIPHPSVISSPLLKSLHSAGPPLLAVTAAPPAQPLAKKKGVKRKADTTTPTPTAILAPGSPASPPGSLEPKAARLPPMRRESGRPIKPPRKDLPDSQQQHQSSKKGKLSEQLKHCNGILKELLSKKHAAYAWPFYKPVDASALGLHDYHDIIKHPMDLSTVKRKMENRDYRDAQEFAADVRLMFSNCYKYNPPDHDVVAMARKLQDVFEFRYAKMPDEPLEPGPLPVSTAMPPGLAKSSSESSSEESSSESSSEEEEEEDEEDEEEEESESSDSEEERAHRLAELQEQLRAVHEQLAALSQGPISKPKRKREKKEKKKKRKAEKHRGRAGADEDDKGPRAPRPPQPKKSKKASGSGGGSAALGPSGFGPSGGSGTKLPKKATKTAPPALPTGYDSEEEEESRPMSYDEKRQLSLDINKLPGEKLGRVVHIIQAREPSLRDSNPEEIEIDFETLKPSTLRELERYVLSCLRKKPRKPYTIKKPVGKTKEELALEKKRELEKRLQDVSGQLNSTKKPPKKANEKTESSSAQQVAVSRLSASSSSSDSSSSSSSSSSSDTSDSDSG

[25] = target: Histone acetyltransferase KAT2B (Homo sapiens) (UniProt Q92831); test: Inhibition of human partial length PCAF (G715 to D831 residues) expressed in bacterial expression system assessed as residual activity at 1 uM by BROMOscan assay relative to control
[26] = test system: Malme-3M; test: Growth inhibition of human MALME-3M cells after 48 hrs by sulforhodamine B assay; assay type: functional; how it was run: as §2
[27] = test system: U-251; test: Growth inhibition of human U251 cells at 10 uM after 48 hrs by sulforhodamine B assay relative to control; assay type: functional; conditions: U-251, 48 h, read-out: GI
How it was run: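 NCI-60 human cancer cell line screen, single dose of 10 μM for 48 h. Cellular protein content read by sulforhodamine B staining; growth inhibition expressed relative to untreated control.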

[28] = test system: PC-3; test: Growth inhibition of human PC3 cells after 48 hrs by sulforhodamine B assay; assay type: functional; conditions: PC-3, 48 h; how it was run: as §1
[29] = test system: UACC-62; test: Growth inhibition of human UACC62 cells after 48 hrs by sulforhodamine B assay; assay type: functional; conditions: UACC-62, 48 h
How it was run: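 NCI-60 panel cells treated at five concentrations from 10 nM to 100 μM for 48 h. Read-out by sulforhodamine B protein stain. GI50 and total growth inhibition (TGI, if below 100 μM) taken from the concentration-response data.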

Q: With `Cc1noc(C)c1-c1cc(O)cc(C(O)c2ccccc2)c1` (stereo not drawn) as the compound, how does the GI50 [1] read?
A: The GI50 was 5.95 µM.

Q: And the TGI [1]?
A: The TGI was 29.5 µM.

Q: And the Activity [2]?
A: Its Activity is 100%.

Q: What about the Activity [3] of the same compound?
A: The Activity was 0.2%.

Q: What about the GI50 [4] of the same compound?
A: The GI50 was 8.41 µM.

Q: And the inhibition of growth at 10 µM [5]?
A: The inhibition of growth at 10 µM was 39.4%.

Q: And the Activity [6]?
A: The Activity was 0.5%.

Q: What about the Activity [7] of the same compound?
A: Its Activity is 100%.

Q: And the GI50 [8]?
A: Its GI50 is 4.76 µM.

Q: What about the inhibition of growth at 10 µM [9] of the same compound?
A: Its inhibition of growth at 10 µM is 77.9%.

Q: And the microsomal CLint at 3 µM [10]?
A: Its microsomal CLint at 3 µM is 34.8 µL/min/mg.

Q: What about the inhibition of growth at 10 µM [11] of the same compound?
A: The inhibition of growth at 10 µM was 52.4%.

Q: And the Activity [12]?
A: The Activity was 66%.

Q: And the GI50 [13]?
A: Its GI50 is 7.01 µM.

Q: What about the Activity [14] of the same compound?
A: The Activity was 43%.

Q: What about the GI50 [15] of the same compound?
A: The GI50 was 8.55 µM.

Q: What about the Activity [16] of the same compound?
A: The Activity was 8.8%.

Q: What about the GI50 [17] of the same compound?
A: Its GI50 is 25.1 µM.

Q: What about the Activity [18] of the same compound?
A: The Activity was 100%.

Q: What about the Activity [19] of the same compound?
A: The Activity was 3.7%.

Q: And the inhibition of growth at 10 µM [20]?
A: Its inhibition of growth at 10 µM is 41.3%.

Q: What about the Activity [21] of the same compound?
A: The Activity was 100%.

Q: And the GI50 [22]?
A: The GI50 was 5.25 µM.

Q: What about the GI50 [23] of the same compound?
A: The GI50 was 1.89 µM.

Q: What about the TGI [23] of the same compound?
A: Its TGI is 40.6 µM.

Q: And the Activity [24]?
A: Its Activity is 1.4%.

Q: And the Activity [25]?
A: The Activity was 93%.

Q: What about the GI50 [26] of the same compound?
A: The GI50 was 28.9 µM.

Q: Which GI50 [1] does the source give for `COc1ccccc1S(=O)(=O)Nc1ccc2c(c1)CN(C)C(=O)N2` here?
A: Its GI50 is 6.3 µM.

Q: What about the inhibition of growth at 10 µM [27] of the same compound?
A: Its inhibition of growth at 10 µM is 50%.

Q: What about the GI50 [4] of the same compound?
A: The GI50 was 6 µM.

Q: What about the inhibition of growth at 10 µM [5] of the same compound?
A: Its inhibition of growth at 10 µM is 65.3%.

Q: And the GI50 [8]?
A: The GI50 was 7.8 µM.

Q: And the inhibition of growth at 10 µM [9]?
A: Its inhibition of growth at 10 µM is 73.9%.

Q: And the inhibition of growth at 10 µM [11]?
A: The inhibition of growth at 10 µM was 57.1%.

Q: And the GI50 [13]?
A: Its GI50 is 4.9 µM.

Q: What about the GI50 [28] of the same compound?
A: The GI50 was 28.2 µM.

Q: What about the GI50 [17] of the same compound?
A: The GI50 was 9.3 µM.

Q: What about the inhibition of growth at 10 µM [20] of the same compound?
A: Its inhibition of growth at 10 µM is 61.6%.

Q: What about the GI50 [29] of the same compound?
A: The GI50 was 0.7 µM.

Q: What about the GI50 [22] of the same compound?
A: Its GI50 is 3 µM.

Q: What about the GI50 [23] of the same compound?
A: Its GI50 is 1.5 µM.

Q: And the TGI [23]?
A: The TGI was 47.9 µM.
